{"source": "PubChem BioAssay AID617", "about": "(SRMLSC, 2007)", "data": [{"test_system": "E. coli BW25113 ΔtolC growth inhibition, OD615", "assay": "E. coli ΔtolC antibacterial growth inhibition – strain BW25113 ΔtolC::kan, dose response (AID 617)", "outline": "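Test system: E. coli BW25113 ΔtolC::kan bacteria / Buffer or medium: kanamycin-containing LB broth, 50 µg/mL / Compound: serial dilution series of compound / Incubation: bacterial growth with compound for 20 h, 37 °C / Measured by: OD615 / Read-out basis: growth-inhibition IC50 from four-parameter logistic curve, bounds set to 0% and 100%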", "units": {"IC50": "µM"}, "values": [{"compound": "CCOC(=O)Cc1nnc2c(Nc3ccccc3F)nc3nonc3n12", "IC50": 6.82}, {"compound": "c1ccc(CN2CCN(c3nc(-c4ccccc4)nc(-n4ccnc4)n3)CC2)cc1", "IC50": 6.13}, {"compound": "Cc1ccc(S(=O)(=O)Nc2cccc(-c3cn4ccsc4n3)c2)cc1", "IC50": 15.5}, {"compound": "CCn1c(C(=O)N2CCC(Cc3ccccc3)CC2)cc2sccc21", "IC50": 10.2}, {"compound": "COc1cc(Cc2cnc(N)nc2N)cc(OC)c1OC", "IC50": 0.34}, {"compound": "CN1CCN(CC(=O)N2CCn3c4c(c5cc(C6CCCCC6)ccc53)CCCC42)CC1", "note": "(configuration not stated)", "IC50": 66.7}, {"compound": "C=C(C)COc1ccc(-c2[nH]ncc2Oc2ccccc2OCC)c(O)c1", "IC50": 6.14}, {"compound": "c1ccc(-c2csc(N3CCN(c4ccccn4)CC3)n2)cc1", "IC50": 8.99}, {"compound": "COC(=O)C1=C(CSc2nc3ccccc3o2)NC(=O)NC1c1cc(C)ccc1C", "note": "(configuration not stated)", "IC50": 13}, {"compound": "COc1ccc(OC)c(S(=O)(=O)N2CCN(c3c(C)cccc3C)CC2)c1", "IC50": 15.6}, {"compound": "C=C(C)C1CCC(C)=C1COC(=O)Nc1ccccc1", "note": "(configuration not stated)", "IC50": 12.2}, {"compound": "O=C(c1cc2nc(-c3ccco3)cc(C(F)(F)F)n2n1)N1CCN(c2ccc(F)cc2)CC1", "IC50": 10.2}, {"compound": "COc1nc(N(c2ccccc2)c2ccccc2)nc(-n2ccnc2)n1", "IC50": 5.65}, {"compound": "CC1Cc2ccccc2N1C(=O)Cn1c(=O)oc2cc(S(=O)(=O)NC3CCCC3)ccc21", "note": "(configuration not stated)", "IC50": 4.39}, {"compound": "Cc1cc(C(=O)CSc2nc3ccccc3o2)c(C)n1C1CC1", "IC50": 7.02}, {"compound": "O=C(Nc1ccc(Cl)cc1)N(Cc1cccs1)Cc1cccs1", "IC50": 10.7}, {"compound": "O=C(CCNc1cc(Cl)cc(Cl)c1)c1ccco1", "IC50": 30.9}, {"compound": "CCOC(=O)Cc1c(C)nc2c(-c3cccc(Br)c3)c[nH]n2c1=O", "IC50": 0.17}, {"compound": "Cc1ccccc1S(=O)(=O)Cc1ccc(C(=O)N2CCN(c3cccc(C)c3C)CC2)o1", "IC50": 30.8}, {"compound": "COc1ccc(-c2cc(C(=O)N3CC4(C)CC3CC(C)(C)C4)no2)cc1OC", "note": "(configuration not stated)", "IC50": 14.1}, {"compound": "Cc1ccc(NC(=O)c2ccccc2O)cc1", "IC50": 16}, {"compound": "CCCCOc1ccc(NC2=NC3(CCCCC3)N=C(N)N2)cc1", "IC50": 2.64}, {"compound": "O=C1CN(C(=O)c2ccc(Br)o2)C(c2ccccc2)c2cc(Cl)ccc2N1", "note": "(configuration not stated)", "IC50": 15.6}, {"compound": "CCCOC(=O)c1ccc(-c2c(C)noc2-c2ccc(OC)cc2O)o1", "IC50": 4.71}, {"compound": "O=C(Nc1nc(SCc2ccc(F)cc2)ns1)c1ccco1", "IC50": 4.2}, {"compound": "Cc1noc(C)c1S(=O)(=O)N(CCc1ccccc1)Cc1ccccc1", "IC50": 16.6}, {"compound": "Cn1c(=O)n(CCCOc2ccc(Cl)cc2)c2ccccc21", "IC50": 15.7}, {"compound": "Cc1cc(N2CCC(C(=O)Nc3ccc(F)cc3)CC2)nc(-c2ccccc2)n1", "IC50": 22.5}, {"compound": "Cc1nc2c(C(=O)NCCC3=CCCCC3)c[nH]n2c(=O)c1Cl", "IC50": 8.36}, {"compound": "CCOc1ccc(-c2nc(C#N)c(N3CCCCCC3)o2)cc1", "IC50": 12.7}, {"compound": "Cc1ccc2c(c1)c(C)c(C)n2CC(O)Cn1nc(C)c(Br)c1C", "note": "(configuration not stated)", "IC50": 11.8}, {"compound": "Clc1ccc(COC(Cn2ccnc2)c2ccc(Cl)cc2Cl)c(Cl)c1", "note": "(configuration not stated)", "IC50": 3.22}, {"compound": "CCCCn1c(O)c(C(CC)=NCCc2ccccc2)c(=O)[nH]c1=O", "IC50": 14}, {"compound": "CCOC(=O)Cc1nnc2c(Nc3ccc(Cl)cc3)nc3nonc3n12", "IC50": 3.75}, {"compound": "CCCOc1nc2c(c(=O)n(C)c(=O)n2C)n1Cc1cccc2ccccc12", "IC50": 28.2}, {"compound": "O=C(COc1ccc(Cl)cc1)Nc1nnc(-c2ccc3c(c2)CCCC3)o1", "IC50": 0.25}, {"compound": "CCS(=O)(=O)n1nc(-c2ccccc2)nc1SCc1ccccc1", "IC50": 15.7}, {"compound": "CCOc1cccc(NC(=O)C2CC(=O)N(C)C(=Nc3cccc(F)c3)S2)c1", "note": "(configuration not stated)", "IC50": 15.1}, {"compound": "O=C(NCCc1ccccc1)c1nc2c(nnn2Cc2ccccc2Cl)c(=O)[nH]1", "IC50": 4.65}, {"compound": "Cc1cc(-c2nnc3n2N=C(c2ccc(-c4ccccc4)cc2)CS3)n[nH]1", "IC50": 9.55}, {"compound": "CCCCOc1[nH]c2nc(-c3ccco3)n(Cc3ccco3)c(=N)c2c1C#N", "IC50": 12}, {"compound": "O=S(=O)(Nc1nc2ccccc2nc1N1CCN(c2ccccn2)CC1)c1ccc(Cl)cc1", "IC50": 3.16}, {"compound": "CCCCN(CCCNC(=O)CN1C(=O)COc2ccccc21)c1ccccc1", "IC50": 38.9}, {"compound": "O=C(N1CCN(c2ccccn2)CC1)N1c2ccccc2Sc2ccccc21", "IC50": 19.4}, {"compound": "CCn1c(CNc2cccc(Cl)c2)nnc1SCC(=O)OC1CCCCC1", "IC50": 17.8}, {"compound": "CCOC(=O)c1cc2sc(C)cc2n1C(C)C(=O)OCC", "note": "(configuration not stated)", "IC50": 60.6}, {"compound": "CCSc1nnc(NC(=O)c2nc(-c3ccccc3)n(-c3ccccc3)n2)s1", "IC50": 2.23}, {"compound": "CCC(=Nc1ccc(OC)cc1OC)c1c(O)n(C2CCCCC2)c(=O)[nH]c1=O", "IC50": 4.85}, {"compound": "Oc1ccc(Cl)cc1-c1cc(-c2ccccc2)n[nH]1", "IC50": 6.46}, {"compound": "CCCCn1c(=O)n(Cc2cccc(F)c2)c(=O)c2c1ncn2Cc1ccco1", "IC50": 14.8}, {"compound": "C=CCOC(=O)C(C#N)c1nc2ccccc2nc1N1CCN(Cc2ccccc2)CC1", "note": "(configuration not stated)", "IC50": 17.2}, {"compound": "C#CCSc1nnc(-c2cccc3ccccc23)o1", "IC50": 12.2}, {"compound": "O=C(Nc1scc(-c2cccs2)c1C(=O)O)c1cccs1", "IC50": 10.5}, {"compound": "O=C(c1noc2c1CCc1ccccc1-2)N1CCCc2ccccc21", "IC50": 12.2}, {"compound": "Cc1ccc(Cl)cc1NC(=O)CC(O)(C(F)(F)F)C(F)(F)F", "IC50": 3.77}, {"compound": "Cc1cccc(Nc2nc(NCc3ccco3)nc(N3CCOCC3)n2)c1", "IC50": 10.1}, {"compound": "FC(F)(F)c1cccc(N2CCN(c3nnnn3-c3ccccc3)CC2)c1", "IC50": 20.8}]}]}
